pIC50: −log10 of the molar value. Several values for one entry are separate records, joined by “and”; a condition that tells them apart may be missing. Identical values can stand only once.
What was measured:
P388 [1] = assay: Effective concentration to inhibit cell proliferation by 50% relative to untreated control cell after 72 hr of continuous exposure in P388 cell line; type: functional, cell-based; conditions: Mus musculus, P388, 72 h
P388 [2] = assay: Effective concentration to inhibit cell proliferation by 50% relative to untreated control cell after 72 hr of continuous exposure in P388/4.0 r-M cell line; type: functional, cell-based; conditions: Mus musculus, P388, 72 h
HCT-116 [3] = assay: Effective concentration to inhibit cell proliferation by 50% relative to untreated control cell after 72 hr of continuous exposure in HCT116-C9 cell line; type: functional, cell-based; conditions: Homo sapiens, HCT-116, 72 h
HCT-116 [4] = assay: Effective concentration to inhibit cell proliferation by 50% relative to untreated control cell after 72 hr of continuous exposure in HCT116-C9 -C1cell line; type: functional, cell-based; conditions: Homo sapiens, HCT-116, 72 h
Tubulin = Tubulin (Bos taurus, UniProt Q6B856+Q862L2+Q862F3); assay: Inhibitory activity against tubulin polymerization.; type: functional
In short: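 Bovine brain microtubule protein (1 mg/mL) in 0.1 M MES, 1 mM EGTA, 0.5 mM MgCl2, pH 6.8, with 5% DMSO final. Compound at 0.30–100 µM, held 30 min at 4 °C, then warmed to 37 °C with 1 mM GTP. Turbidity followed at 350 nm; the 30 min value is plotted against log concentration. IC50 by least squares, triplicate.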

[5] = Relative resistance value as the ratio of IC50 for the resistant cell line to that of parental cell line.; type: functional
In short: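 Ratio of MTT IC50 (72 h exposure) in the resistant subclone to that in the parental line: P388/4.0r-M versus P388, and HCT116-C9-C1 versus HCT116-C9. IC50s come from two triplicate runs each.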

pIC50 (P388 [1]) | pIC50 (P388 [2]) | pIC50 (HCT-116 [3]) | pIC50 (HCT-116 [4]) | IC50 (Tubulin) [nM] | Structure (SMILES) | Relative resistance [5]
5.92 | 5.92 | 6.43 | 5.66 | 9500 | COc1ccc(S(=O)(=O)Nc2cccc3c(Cl)c[nH]c23)cc1 | 
 |  |  |  | 2100 | COc1ccc(S(=O)(=O)Nc2cccc3cc(Cl)[nH]c23)cc1 | 
6.72 | 4.82 | 6.05 | 6.02 | 2200 | COc1ccc(S(=O)(=O)Nc2cccnc2Nc2ccc(O)cc2)cc1 [ABT-751] | 
 |  |  |  | > 100000 | NS(=O)(=O)c1ccc(C(=O)Nc2cccc3c(Cl)c[nH]c23)cc1 | 
6.21 | 6.23 | 6.68 | 4.54 | > 100000 | NS(=O)(=O)c1ccc(S(=O)(=O)Nc2cccc3c(Cl)c[nH]c23)cc1 [INDISULAM] | 0.97 and 1.4
 |  |  |  | > 100000 | NS(=O)(=O)c1ccc(S(=O)(=O)Nc2cccc3cc[nH]c23)cc1 | 
 |  |  |  | > 100000 | N#Cc1ccc(S(=O)(=O)Nc2cccc3c(Cl)c[nH]c23)cc1 | 

— ChEMBL document CHEMBL1135639, “Array-based structure and gene expression relationship study of antitumor sulfonamides including N-[2-[(4-hydroxyphenyl)amino]-3-pyridinyl]-4-methoxybenzenesulfonamide and N-(3-chloro-7-indolyl)-1,4-benzenedisulfonamide” (J Med Chem, 2002)
